Laboratory results as given in ChEMBL document CHEMBL1144553, “alpha-Biphenylsulfonylamino 2-methylpropyl phosphonates: enantioselective synthesis and selective inhibition of MMPs” (Bioorg Med Chem, 2007).
pIC50: −log10 of the molar value.

What was measured:
Interstitial collagenase = target: T1, Interstitial collagenase (Homo sapiens, UniProt P03956); test: Inhibition of MMP1
T1 sequence (P03956 whole entry): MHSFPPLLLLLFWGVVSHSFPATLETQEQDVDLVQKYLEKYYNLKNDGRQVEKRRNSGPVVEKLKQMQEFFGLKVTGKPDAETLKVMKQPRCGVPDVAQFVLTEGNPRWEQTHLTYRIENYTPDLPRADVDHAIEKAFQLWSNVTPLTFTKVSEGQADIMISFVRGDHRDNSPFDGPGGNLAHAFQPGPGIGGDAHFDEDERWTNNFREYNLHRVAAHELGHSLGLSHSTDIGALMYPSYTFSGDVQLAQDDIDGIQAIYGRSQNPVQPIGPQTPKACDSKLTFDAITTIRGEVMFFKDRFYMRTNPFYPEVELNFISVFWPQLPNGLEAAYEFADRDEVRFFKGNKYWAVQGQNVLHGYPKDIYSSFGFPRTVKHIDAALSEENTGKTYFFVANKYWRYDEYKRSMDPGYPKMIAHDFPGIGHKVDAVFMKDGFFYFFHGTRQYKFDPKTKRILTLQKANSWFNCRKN
Summary of the method: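 Pro-MMP-1 from a commercial source, activated with APMA (2 mM, 1 h, 37 °C). Enzyme at 0.20 nM final was preincubated 4 h at 25 °C with inhibitor at seven concentrations in Tris 50 mM pH 7.5, NaCl, CaCl2, Brij 35 and 1% DMSO. Mca-Lys-Pro-Leu-Gly-Leu-Dpa-Ala-Arg-NH2 was added and fluorescence (ex 325/em 400 nm) read every 15 s for 20 min, in triplicate. IC50 from Vi/Vo = 1/(1+[I]/IC50).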

[1] = target: 72 kDa type IV collagenase (Homo sapiens, UniProt P08253); test: Inhibition of human recombinant MMP2 expressed in mouse myeloma cells; type: cell-based
Chain of 72 kDa type IV collagenase (P08253 whole entry): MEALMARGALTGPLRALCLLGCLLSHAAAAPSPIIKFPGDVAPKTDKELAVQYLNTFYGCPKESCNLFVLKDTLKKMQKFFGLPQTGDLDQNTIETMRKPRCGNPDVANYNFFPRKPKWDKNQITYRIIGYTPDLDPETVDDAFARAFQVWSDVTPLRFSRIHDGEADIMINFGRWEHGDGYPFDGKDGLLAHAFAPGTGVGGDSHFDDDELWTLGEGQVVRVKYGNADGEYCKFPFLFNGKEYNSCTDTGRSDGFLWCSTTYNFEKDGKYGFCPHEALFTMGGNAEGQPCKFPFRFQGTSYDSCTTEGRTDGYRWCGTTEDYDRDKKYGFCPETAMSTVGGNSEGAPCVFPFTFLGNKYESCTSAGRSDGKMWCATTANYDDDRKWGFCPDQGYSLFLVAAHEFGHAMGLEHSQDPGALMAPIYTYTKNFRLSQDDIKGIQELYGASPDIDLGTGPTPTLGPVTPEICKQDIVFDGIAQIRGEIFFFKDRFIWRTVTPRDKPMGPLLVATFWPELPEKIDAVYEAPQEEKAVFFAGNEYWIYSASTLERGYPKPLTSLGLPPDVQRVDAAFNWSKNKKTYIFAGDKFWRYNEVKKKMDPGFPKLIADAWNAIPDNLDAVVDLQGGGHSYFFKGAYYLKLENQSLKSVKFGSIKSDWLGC
Summary of the method: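 Recombinant human pro-MMP-2 from transfected mouse myeloma cells, activated with APMA (2 mM, 1 h, 37 °C) and used at 2.9 nM final. It was preincubated 4 h at 25 °C with inhibitor (seven concentrations) in Tris 50 mM pH 7.5 buffer with 1% DMSO. Mca-Lys-Pro-Leu-Gly-Leu-Dpa-Ala-Arg-NH2 fluorescence (ex 325/em 400 nm) was read every 15 s for 20 min, in triplicate. IC50 from Vi/Vo = 1/(1+[I]/IC50).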

Stromelysin-1 [2] = target: T2, Stromelysin-1 (Homo sapiens, UniProt P08254); test: Inhibition of MMP3
Summary of the method: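 Purchased MMP-3 at 1 nM final was preincubated with inhibitor (seven concentrations) for 4 h at 25 °C in Tris pH 7.5 assay buffer containing CaCl2, Brij 35 and 1% DMSO. Substrate was Mca-Arg-Pro-Lys-Pro-Val-Glu-Nva-Trp-Arg-Lys(Dnp)-NH2, with fluorescence (ex 325/em 400 nm) read every 15 s over 20 min, in triplicate. IC50 from initial velocities via Vi/Vo = 1/(1+[I]/IC50).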
Target sequence in this assay (P08254 whole entry): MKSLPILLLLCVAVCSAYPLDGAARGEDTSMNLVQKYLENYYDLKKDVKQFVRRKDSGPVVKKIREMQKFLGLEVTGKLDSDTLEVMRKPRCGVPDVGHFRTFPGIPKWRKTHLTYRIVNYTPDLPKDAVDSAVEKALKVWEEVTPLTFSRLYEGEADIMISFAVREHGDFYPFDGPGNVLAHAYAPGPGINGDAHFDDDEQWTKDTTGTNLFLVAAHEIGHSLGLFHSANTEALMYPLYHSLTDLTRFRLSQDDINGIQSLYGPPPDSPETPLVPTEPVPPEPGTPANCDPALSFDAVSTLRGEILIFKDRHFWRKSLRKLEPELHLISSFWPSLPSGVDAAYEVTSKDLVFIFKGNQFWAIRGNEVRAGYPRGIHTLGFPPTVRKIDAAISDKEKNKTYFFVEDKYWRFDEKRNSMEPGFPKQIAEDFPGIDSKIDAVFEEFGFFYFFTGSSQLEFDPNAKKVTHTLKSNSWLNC

Matrilysin = target: T3, Matrilysin (Homo sapiens, UniProt P09237); test: Inhibition of MMP7
T3 sequence (P09237 whole entry): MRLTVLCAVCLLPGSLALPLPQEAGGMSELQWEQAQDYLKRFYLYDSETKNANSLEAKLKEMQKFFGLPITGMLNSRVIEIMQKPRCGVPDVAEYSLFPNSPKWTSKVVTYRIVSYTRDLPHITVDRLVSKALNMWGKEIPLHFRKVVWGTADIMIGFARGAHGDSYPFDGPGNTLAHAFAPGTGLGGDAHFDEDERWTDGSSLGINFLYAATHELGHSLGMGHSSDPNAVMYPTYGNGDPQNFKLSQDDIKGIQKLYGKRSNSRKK
Summary of the method: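 Pro-MMP-7 from a commercial source, activated with APMA (1 mM, 1 h, 37 °C) and used at 2.4 nM final. It was preincubated 4 h at 25 °C with inhibitor at seven concentrations in Tris pH 7.5 buffer (CaCl2, Brij 35, 1% DMSO). Mca-Lys-Pro-Leu-Gly-Leu-Dpa-Ala-Arg-NH2 cleavage was monitored fluorimetrically (ex 325/em 400 nm) every 15 s for 20 min, in triplicate. IC50 via Vi/Vo = 1/(1+[I]/IC50).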

Neutrophil collagenase = Neutrophil collagenase (Homo sapiens, UniProt P22894); test: Inhibition of MMP8
Chain of Neutrophil collagenase (P22894 whole entry): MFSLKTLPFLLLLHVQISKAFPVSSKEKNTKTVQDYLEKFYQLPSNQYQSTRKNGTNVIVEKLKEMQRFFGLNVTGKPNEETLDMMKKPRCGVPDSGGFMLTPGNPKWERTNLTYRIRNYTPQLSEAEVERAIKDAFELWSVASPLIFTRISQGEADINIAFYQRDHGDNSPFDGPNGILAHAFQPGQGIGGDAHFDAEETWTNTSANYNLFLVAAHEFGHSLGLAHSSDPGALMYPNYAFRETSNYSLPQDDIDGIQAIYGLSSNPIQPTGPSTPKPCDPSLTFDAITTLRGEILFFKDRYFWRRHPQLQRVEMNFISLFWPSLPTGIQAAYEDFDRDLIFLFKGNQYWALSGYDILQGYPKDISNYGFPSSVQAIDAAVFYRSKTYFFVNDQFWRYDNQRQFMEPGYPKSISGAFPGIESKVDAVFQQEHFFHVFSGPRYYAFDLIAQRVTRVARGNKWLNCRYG

[3] = target: T4, Matrix metalloproteinase-9 (Homo sapiens, UniProt P14780); test: Inhibition of human recombinant MMP9 expressed in mouse myeloma cells; type: cell-based
T4 sequence (P14780 whole entry): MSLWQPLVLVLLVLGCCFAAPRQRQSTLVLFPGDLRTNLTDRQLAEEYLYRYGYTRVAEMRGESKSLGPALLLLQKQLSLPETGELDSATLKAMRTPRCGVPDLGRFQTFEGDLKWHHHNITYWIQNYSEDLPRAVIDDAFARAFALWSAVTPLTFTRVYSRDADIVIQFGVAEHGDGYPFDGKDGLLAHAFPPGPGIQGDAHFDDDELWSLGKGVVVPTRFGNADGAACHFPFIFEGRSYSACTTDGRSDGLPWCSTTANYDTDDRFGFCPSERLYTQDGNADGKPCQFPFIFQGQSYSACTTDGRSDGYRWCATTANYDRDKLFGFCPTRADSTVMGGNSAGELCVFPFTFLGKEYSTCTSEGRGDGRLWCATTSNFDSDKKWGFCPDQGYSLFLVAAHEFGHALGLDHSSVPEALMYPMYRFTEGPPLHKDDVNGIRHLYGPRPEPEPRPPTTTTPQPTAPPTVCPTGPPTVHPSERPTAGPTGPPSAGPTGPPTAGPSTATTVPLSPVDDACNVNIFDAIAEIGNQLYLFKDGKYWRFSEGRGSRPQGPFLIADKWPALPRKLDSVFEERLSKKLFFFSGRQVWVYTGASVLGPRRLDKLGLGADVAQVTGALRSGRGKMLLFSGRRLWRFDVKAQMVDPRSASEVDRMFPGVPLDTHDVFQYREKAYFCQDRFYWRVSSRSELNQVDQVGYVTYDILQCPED
Summary of the method: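 Human pro-MMP-9 expressed in transfected mouse myeloma cells, APMA-activated (1 mM, 1 h, 37 °C) and used at 2.7 nM final. Preincubated 4 h at 25 °C with inhibitor at seven concentrations in Tris pH 7.5/CaCl2/Brij 35 buffer with 1% DMSO. Fluorogenic Mca-Lys-Pro-Leu-Gly-Leu-Dpa-Ala-Arg-NH2 hydrolysis (ex 325/em 400 nm) was read every 15 s for 20 min, in triplicate. IC50 via Vi/Vo = 1/(1+[I]/IC50).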

Collagenase 3 [4] = target: T5, Collagenase 3 (Homo sapiens, UniProt P45452); test: Inhibition of MMP13
Summary of the method: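 Purchased pro-MMP-13 was APMA-activated (1 mM, 0.5 h, 37 °C) and used at 0.66 nM final. It was preincubated with inhibitor (seven concentrations) for 4 h at 25 °C in Tris pH 7.5 buffer with CaCl2, Brij 35 and 1% DMSO. Cleavage of Mca-Lys-Pro-Leu-Gly-Leu-Dpa-Ala-Arg-NH2 was followed by fluorescence (ex 325/em 400 nm) every 15 s for 20 min, in triplicate. IC50 fitted to Vi/Vo = 1/(1+[I]/IC50).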

[5] = target: T6, Matrix metalloproteinase-14 (Homo sapiens, UniProt P50281); test: Inhibition of MMP14
Summary of the method: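 Commercial MMP-14 at 1 nM final, preincubated 4 h at 25 °C with inhibitor at seven concentrations in Tris 50 mM pH 7.5/NaCl/CaCl2/Brij 35 buffer with 1% DMSO. Read-out was fluorogenic substrate Mca-Lys-Pro-Leu-Gly-Leu-Dpa-Ala-Arg-NH2 hydrolysis (ex 325, em 400 nm), recorded every 15 s for 20 min, in triplicate. IC50 from Vi/Vo = 1/(1+[I]/IC50).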

[6] = target: T7, Interstitial collagenase (Homo sapiens) (UniProt P03956); test: Inhibition of human recombinant MMP1 at 100 uM
T7 sequence (whole entry): T1 sequence (P03956 whole entry)

Stromelysin-1 [7] = target: T2, Stromelysin-1; test: Inhibition of MMP3 at 100 uM
Target sequence in this assay (P08254 100-477 limits assumed): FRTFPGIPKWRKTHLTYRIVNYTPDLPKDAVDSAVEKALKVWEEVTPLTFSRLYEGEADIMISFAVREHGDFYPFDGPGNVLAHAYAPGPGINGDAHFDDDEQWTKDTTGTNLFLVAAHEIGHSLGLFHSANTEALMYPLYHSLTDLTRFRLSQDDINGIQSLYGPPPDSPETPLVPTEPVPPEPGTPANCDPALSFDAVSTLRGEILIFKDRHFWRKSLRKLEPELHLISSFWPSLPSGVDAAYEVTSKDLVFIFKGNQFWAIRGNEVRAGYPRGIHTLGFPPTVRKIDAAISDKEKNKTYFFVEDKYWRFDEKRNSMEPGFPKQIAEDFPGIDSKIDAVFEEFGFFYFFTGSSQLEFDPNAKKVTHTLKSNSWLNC

[8] = target: T4, Matrix metalloproteinase-9; test: Inhibition of human recombinant MMP9 expressed in mouse myeloma cells at 100 uM; type: cell-based
Collagenase 3 [9] = target: T5, Collagenase 3; test: Inhibition of MMP13 at 100 uM
[10] = target: T8, Matrilysin (Homo sapiens) (UniProt P09237); test: Inhibition of MMP7 at 100 uM
T8 sequence (whole entry): T3 sequence (P09237 whole entry)

[11] = target: T6, Matrix metalloproteinase-14; details: 100 uM

pIC50 (Interstitial collagenase)	pIC50 [1]	pIC50 (Stromelysin-1 [2])	pIC50 (Matrilysin)	pIC50 (Neutrophil collagenase)	pIC50 [3]	pIC50 (Collagenase 3 [4])	pIC50 [5]	inhibition [6] [%]	inhibition (Stromelysin-1 [7]) [%]	inhibition [8] [%]	inhibition (Collagenase 3 [9]) [%]	inhibition [10] [%]	inhibition [11] [%]	SMILES
6.23	7.28	5.92	4.70	8.62	6.77	7.20	6.74	–	–	–	–	–	–	CC(C)[C@H](NS(=O)(=O)c1ccc(-c2cccc(F)c2)cc1)P(=O)(O)O
–	6.01	–	4.30	6.59	5.15	6.09	5.22	33	34	–	–	–	–	CC(C)[C@H](NS(=O)(=O)c1ccc(CCc2ccccc2)cc1)P(=O)(O)O
6.49	7.62	6.64	5.96	9.40	7.19	7.82	7.59	–	–	–	–	–	–	Cc1cccc(-c2ccc(S(=O)(=O)N[C@@H](C(C)C)P(=O)(O)O)cc2)c1
6.82	8.82	7.28	6.34	–	8.10	8.59	7.10	–	–	–	–	–	–	COc1ccc(-c2ccc(S(=O)(=O)N[C@@H](C(C)C)P(=O)(O)O)cc2)cc1
–	5.96	–	–	–	–	–	–	5	16	40	68	17	63	COc1ccc(-c2ccc(S(=O)(=O)N[C@H](C(C)C)P(=O)(O)O)cc2)cc1
6.80	7.70	6.82	5.85	8.96	7.23	7.89	7.49	–	–	–	–	–	–	CC(C)[C@H](NS(=O)(=O)c1ccc(-c2ccc(F)cc2)cc1)P(=O)(O)O
6.22	8.74	7.44	5.70	8.82	7.62	8.38	6.89	–	–	–	–	–	–	CC(C)Oc1ccc(-c2ccc(S(=O)(=O)N[C@@H](C(C)C)P(=O)(O)O)cc2)cc1
6.35	9.41	7.92	6.35	9.43	9.25	8.96	7.96	–	–	–	–	–	–	CCOc1ccc(-c2ccc(S(=O)(=O)N[C@@H](C(C)C)P(=O)(O)O)cc2)cc1
6.49	7.52	6.36	5.54	8.89	6.80	7.62	7.12	–	–	–	–	–	–	CC(C)[C@H](NS(=O)(=O)c1ccc(-c2cccc(Cl)c2)cc1)P(=O)(O)O
7.11	8.06	7.55	5.77	9.09	7.68	8.28	7.33	–	–	–	–	–	–	CC(C)[C@H](NS(=O)(=O)c1ccc(-c2ccc(Cl)cc2)cc1)P(=O)(O)O
7.01	8.64	7.35	6.82	9.41	8.39	8.48	7.96	–	–	–	–	–	–	Cc1ccc(-c2ccc(S(=O)(=O)N[C@@H](C(C)C)P(=O)(O)O)cc2)cc1
–	6.10	–	3.89	6.96	6.17	6.32	4.40	9	31	–	–	–	–	COc1ccc(CCc2ccc(S(=O)(=O)N[C@@H](C(C)C)P(=O)(O)O)cc2)cc1
